This note sets out measurements from ChEMBL document CHEMBL1955737, “Diarylpyrimidine-dihydrobenzyloxopyrimidine hybrids: new, wide-spectrum anti-HIV-1 agents active at (sub)-nanomolar level” (J Med Chem, 2011).

The target in data set [1] is Human immunodeficiency virus type 1 reverse transcriptase (Human immunodeficiency virus 1) (UniProt Q72547).
Data set [2] concerns Human immunodeficiency virus 1. Nature of the data set: Ratio of ID50 for HIV 1 reverse transcriptase L100I mutant to ID50 for wild type HIV 1 NL4-3 reverse transcriptase. The gist of the method:
(§1)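 Recombinant HIV-1 RT (wild type or K103N, L100I, Y181I or Y188L), purified to >95%, at 2-4 nM. RNA-dependent DNA polymerase assay with 0.5 μg poly(rA)/oligo(dT) 10:1 (0.3 μM 3'-OH ends) and 10 μM [3H]dTTP in 8% final DMSO. Initial velocities were taken from aliquots sampled every 2 min. […] The ratio is mutant ID50 over wild-type ID50. Means of at least three experiments.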

A short description of data set [3]: Selectivity index, ratio of CC50 for human MT4 cells to EC50 for HIV 1 NL4-3. Format: toxicity, cell-based. As to conditions: read-out: Ratio CC50/EC50. The gist of the method: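 CC50 from mock-infected MT-4 cells and EC50 against HIV-1 NL4-3 in infected MT-4 cells, both by day-5 MTT viability read-out; index computed as CC50/EC50(NL4-3); means of at least two experiments.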

For data set [4], the system named is Human immunodeficiency virus 1. Nature of the data set: Antiviral activity against HIV 1 harboring reverse transcriptase Y188L mutant infected in human MT4 cells assessed as inhibition of virus-induced cytopathic effect after 5 days by MTT assay. As to conditions: Human immunodeficiency virus 1, MT4, 120 h. Format: functional, organism-based.
Data set [5] deals with Human immunodeficiency virus 1. The data set can be described thus: Ratio of ID50 for HIV 1 reverse transcriptase K103N mutant to ID50 for wild type HIV 1 NL4-3 reverse transcriptase. The gist of the method: as §1
The subject of data set [6] is Human immunodeficiency virus type 1 reverse transcriptase (Human immunodeficiency virus 1), Q72547 [Y181I].
Data set [7] deals with Human immunodeficiency virus 1. Nature of the data set: Resistance ratio of EC50 for HIV 1 harboring reverse transcriptase Y188L mutant infected in human MT4 cells to EC50 for wild type HIV 1 NL4-3 infected in human MT4 cells. Format: functional. The gist of the method:
(§2)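 Fold change is the EC50 against the mutant strain (K103N, Y181C, Y188L or IRLL98) divided by the EC50 against wild-type NL4-3. Both EC50s come from MT-4 cells infected in the presence of a range of drug concentrations, with MTT viability read at day 5. Values are means of at least two experiments.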

The test system of data set [8] is Human immunodeficiency virus 1. The data set can be described thus: Resistance ratio of EC50 for HIV 1 harboring reverse transcriptase Y181C mutant infected in human MT4 cells to EC50 for wild type HIV 1 NL4-3 infected in human MT4 cells. Format: functional. An outline of the steps:
as §2

Data set [9] concerns Human immunodeficiency virus 1. Nature of the data set: Resistance ratio of EC50 for HIV 1 harboring reverse transcriptase K103N mutant infected in human MT4 cells to EC50 for wild type HIV 1 NL4-3 infected in human MT4 cells. Format: functional. An outline of the steps:
as §2

A short description of data set [10]: Cytotoxicity against human MT4 cells assessed as cell viability by MTT assay. Format: cell-based. In general terms: Formazan colour is commonly taken as a measure of viable cells.
The subject of data set [11] is Human immunodeficiency virus type 1 reverse transcriptase (Human immunodeficiency virus 1), Q72547 [K103N].
In data set [12] the test system is Human immunodeficiency virus 1. The data set can be described thus: Ratio of ID50 for HIV 1 reverse transcriptase Y188L mutant to ID50 for wild type HIV 1 NL4-3 reverse transcriptase. The gist of the method: as §1
The subject of data set [13] is Human immunodeficiency virus 1. The data set can be described thus: Ratio of ID50 for HIV 1 reverse transcriptase Y181I mutant to ID50 for wild type HIV 1 NL4-3 reverse transcriptase. The gist of the method:
as §1

Data set [14] has as its system Human immunodeficiency virus 1. The data set can be described thus: Antiviral activity against multidrug-resistant HIV 1 IRLL98 harboring reverse transcriptase K101Q/Y181C/G190a mutant infected in human MT4 cells assessed as virus-induced cytopathic effect after 5 days by MTT assay. Format: functional, organism-based. As to conditions: Human immunodeficiency virus 1, IRLL98, MT4, 120 h. The gist of the method:
(§3)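 MT-4 cells (NIH AIDS Reagent Program) infected with the mutant HIV-1 strain in the presence of a range of drug concentrations. Mutant strains were from the MRC Centralised Facility for AIDS Reagents; IRLL98 carries K101Q, Y181C and G190A. Viable cells were counted by MTT colorimetry at day 5 post-infection. […] Values are means of at least two experiments.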
In general terms: Cytopathic effects are the visible damage that an infection or toxin causes in cultured cells.

For data set [15], the system named is Human immunodeficiency virus 1. The data set can be described thus: Resistance ratio of EC50 for multidrug-resistant HIV 1 IRLL98 harboring reverse transcriptase K101Q/Y181C/G190a mutant to EC50 for wild type HIV 1 NL4-3 infected in human MT4 cells. Format: functional. An outline of the steps: as §2
The test system of data set [16] is Human immunodeficiency virus type 1 reverse transcriptase (Human immunodeficiency virus 1), Q72547 [L100I].
Data set [17] deals with Human immunodeficiency virus 1. The data set can be described thus: Antiviral activity against wild type HIV 1 NL4-3 infected in human MT4 cells assessed as inhibition of virus-induced cytopathic effect after 5 days by MTT assay. Format: functional, organism-based. As to conditions: Human immunodeficiency virus 1, NL4-3, MT4, 120 h.
Data set [18] deals with Human immunodeficiency virus 1. The data set can be described thus: Antiviral activity against HIV 1 harboring reverse transcriptase K103N mutant infected in human MT4 cells assessed as inhibition of virus-induced cytopathic effect after 5 days by MTT assay. Format: functional, organism-based. As to conditions: Human immunodeficiency virus 1, MT4, 120 h.
The test system of data set [19] is Human immunodeficiency virus 1. The data set can be described thus: Antiviral activity against HIV 1 harboring reverse transcriptase Y181C mutant infected in human MT4 cells assessed as inhibition of virus-induced cytopathic effect after 5 days by MTT assay. Format: functional, organism-based. As to conditions: Human immunodeficiency virus 1, MT4, 120 h. An outline of the steps:
as §3

Data set [20] in a line: Ratio of TMC120 CC50 to compound CC50 for human MT4 cells. Format: ADME, cell-based.
A further data set concerns MT4. Nature of the data set: Ratio of MC1220 CC50 to compound CC50 for human MT4 cells. Format: ADME, cell-based.
Data set [21] deals with Human immunodeficiency virus 1. The data set can be described thus: Ratio of efavirenz EC50 to compound EC50 for wild type HIV 1 NL4-3 infected in human MT4 cells. Format: functional.
Data set [22] has as its system Human immunodeficiency virus type 1 reverse transcriptase (Human immunodeficiency virus 1), Q72547 [K103N]. The data set can be described thus: Ratio of MC1220 ID50 to compound ID50 for HIV 1 reverse transcriptase K103N mutant.

pEC50: −log10 of the molar value.

The term pEC50 denotes the negative decadic logarithm of the EC50, by convention in mol/L. The term CC50 denotes the concentration that lowers cell viability or growth by half. For `Cc1c(Cl)nc(Nc2ccc(C#N)cc2)nc1C(C)c1c(F)cccc1F` (stereo not drawn), the ID50 in data set [1] was 8.8 nM; in data set [6], 3400 nM; in data set [11], 71 nM; in data set [16], 150 nM. Besides, the Ratio in [2] is 17; in [5] it was 8.1; in data set [12] it was 2.6; in data set [13] it was 386. Also, in data set [3], the selectivity ratio is more than 5650. Besides, the pEC50 in data set [4] is 7.22; in data set [14] it was 8.11; in data set [17], 8.64; in [18], 8.64; in data set [19], 7.36. Besides, the “Ratio EC50” value was 30 in data set [7], 22 in data set [8], 1 in data set [9] and 3 in data set [15]. The 50% cytotoxic concentration (CC50) in data set [10] is more than 13000 nM.

`Cc1c(N)nc(Nc2ccc(C#N)cc2)nc1C(C)c1c(F)cccc1F` (stereo not drawn): the ID50 is 14 nM in [1], 1680 nM in data set [6], 22 nM in data set [11] and 282 nM in [16]. Also, the Ratio came to 20 in [2]; 1.6 in data set [5]; 10 in data set [12]; 120 in [13]; 2.5 in the data set on MT4; 23 in data set [22]. Besides, the pEC50 in [4] was 7.56; in data set [14] it was 9.09; in data set [17], 10.10; in [18] it was 7.46; in data set [19], 7.40. Further, in data set [20], the selectivity ratio was more than 10. The CC50 in data set [10] was 40500 nM. Moreover, the “Ratio EC50” value in data set [15] was 10; in data set [21], more than 10.
